Results published in ChEMBL document CHEMBL1134537, “Potent dibasic GPIIb/IIIa antagonists with reduced prolongation of bleeding time: synthesis and pharmacological evaluation of 2-oxopiperazine derivatives” (J Med Chem, 2001).

Assays:
Format in all cases: functional
Cavia porcellus [1] = test: Effect on bleeding time when a dose of 4 ug/kg/min was administered to guinea pig
In short: (§1)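 Male guinea pigs (250–400 g) received continuous iv infusion of compound in 0.9% saline, with vehicle for controls. Template BT was taken 90 min after infusion start under pentobarbital (25 mg/kg ip), with hind limb shaved the day before and a pressure cuff proximal to the site. Each animal's value is the mean of two cuts; mean ± SE, n = 3. The cut-off is 900 s.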

Cavia porcellus [2] = species: Cavia porcellus; test: Ex vivo inhibition of ADP induced aggregation in guinea pig platelets
In short: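 Male guinea pigs (250–400 g) were given a continuous iv infusion in 0.9% saline, with vehicle for controls. At 90 min, citrated blood was drawn from the abdominal aorta under anesthesia and PRP was prepared. Aggregation was induced with submaximal ADP and read by light transmittance. ID50 in μg/kg/min with 95% CI, n = 2–5.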

Cavia porcellus [3] = species: Cavia porcellus; test: In vitro inhibition of ADP induced aggregation in guinea pig platelets
In short: (§2)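 Guinea pig blood was taken by aortic puncture under pentobarbital into 3.15% citrate (1:10). PRP was adjusted to 4 × 10^5 platelets/μL and prewarmed 2 min at 37 °C with compound, stirred. Aggregation was induced with ADP (0.8–1 μM) and read as the change in light transmittance. IC50 with 95% CI.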

[4] = Dose ratio for dose causing prolongation of bleeding time to 3 times the basel value vs ID50 value of ex-vivo ADP-induced platelet aggregation.
In short: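 Template bleeding time and ex vivo ADP aggregation measured in male guinea pigs 90 min after starting continuous iv infusion in 0.9% saline. BT(×3) is the dose prolonging BT to 3 times basal. The ratio is BT(×3) dose divided by the ex vivo ID50 dose.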

Cavia porcellus [5] = test: Effect on bleeding time when a dose of 4.0 ug/kg/min was administered to guinea pig; in short: as §1
Cavia porcellus [6] = test: Effect on bleeding time when a dose of 0.2 ug/kg/min was administered to guinea pig; in short: as §1
Cavia porcellus [7] = test: Effect on bleeding time when a dose of 10 ug/kg/min was administered to guinea pig; in short: as §1
Cavia porcellus [8] = test: Effect on bleeding time when a dose of 6.5 ug/kg/min was administered to guinea pig; in short: as §1
Cavia porcellus [9] = test: Effect on bleeding time when a dose of 9.0 ug/kg/min was administered to guinea pig; in short: as §1
Cavia porcellus [10] = test: Effect on bleeding time when a dose of 5 ug/kg/min was administered to guinea pig; in short: as §1
Cavia porcellus [11] = test: Effect on bleeding time when a dose of 5.0 ug/kg/min was administered to guinea pig; in short: as §1
Cavia porcellus [12] = test: Effect on bleeding time when a dose of 2.5 ug/kg/min was administered to guinea pig; in short: as §1
Cavia porcellus [13] = test: Effect on bleeding time when a dose of 2 ug/kg/min was administered to guinea pig; in short: as §1
Cavia porcellus [14] = test: Effect on bleeding time when a dose of 8.0 ug/kg/min was administered to guinea pig; in short: as §1
Cavia porcellus [15] = test: Effect on bleeding time when a dose of 2.2 ug/kg/min was administered to guinea pig; in short: as §1
Cavia porcellus [16] = species: Cavia porcellus; test: In vitro effect on ADP induced platelet aggregation in guinea pig platelet rich plasma; in short: as §2
Homo sapiens [17] = species: Homo sapiens; test: In vitro effect on ADP induced platelet aggregation in human platelet rich plasma
In short: (§3)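 Human blood was collected into 3.8% citrate (1:10). PRP was adjusted to 3 × 10^5 platelets/μL and preincubated 2 min at 37 °C with compound, stirred at 1000 rpm. ADP (1–10 μM) was then added and light-transmittance aggregometry recorded. IC50 with 95% CI, n = 4.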

Homo sapiens [18] = species: Homo sapiens; test: In vitro effect on TRAP induced human platelet aggregation
In short: (§4)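 Human citrated (3.8%) PRP adjusted to 3 × 10^5 platelets/μL was stirred and prewarmed 2 min at 37 °C with compound. Submaximal agonist was added (PAF, TRAP or collagen) and aggregation recorded as the change in light transmittance.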

Homo sapiens [19] = species: Homo sapiens; test: In vitro effect on collagen induced human platelet aggregation; in short: as §4
[20] = In vitro effect on ADP induced platelet aggregation in monkey platelet rich plasma; conditions: Cercopithecidae
In short: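 Monkey blood was drawn into 3.8% citrate (1:10). PRP at 3 × 10^5 platelets/μL was warmed 2 min at 37 °C with compound under stirring. Aggregation was triggered by ADP (30–40 μM) and measured by light transmittance. IC50 with 95% CI, n = 4.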

Homo sapiens [21] = species: Homo sapiens; test: In vitro effect on ADP induced human platelet aggregation; in short: as §3
Homo sapiens [22] = species: Homo sapiens; test: In vitro effect on PAF induced human platelet aggregation; in short: as §4
Cavia porcellus [23] = test: Effect on bleeding time when a dose of 0.9 ug/kg/min was administered to guinea pig; in short: as §1
Cavia porcellus [24] = test: Effect on bleeding time when a dose of 1.4 ug/kg/min was administered to guinea pig; in short: as §1
Cavia porcellus [25] = test: Effect on bleeding time when a dose of 6.0 ug/kg/min was administered to guinea pig; in short: as §1
Cavia porcellus [26] = test: Effect on bleeding time when a dose of 3.0 ug/kg/min was administered to guinea pig; in short: as §1

IC50 (Cavia porcellus [3])	Structure (SMILES)	ID50 (Cavia porcellus [2])	Dissociation ratio [4]	other results
57 nM	N=C(N)Cc1ccc(C(=O)NC[C@H]2C(=O)N(CC(=O)O)CCN2C(=O)CNC(=O)c2ccc(C(=N)N)cc2)cc1	0.42 µg/min/kg	<10	BT (Cavia porcellus [1]): 760
67 nM	N=C(N)Cc1ccc(C(=O)NCCC[C@H]2C(=O)N(CC(=O)O)CCN2C(=O)CNC(=O)c2ccc(C(=N)N)cc2)cc1	0.41 µg/min/kg	10	BT (Cavia porcellus [5]): 620
12 nM	COc1ccc(C[C@H](NC(=O)c2ccc(C(=N)N)cc2)C(=O)N2CCN(CC(=O)O)C(=O)[C@@H]2CCCCNC(=O)c2ccc(C(=N)N)cc2)cc1	0.041 µg/min/kg	<5	BT (Cavia porcellus [6]): >900
140 nM	N=C(N)Nc1ccc(C(=O)NCC(=O)N2CCN(CC(=O)O)C(=O)[C@@H]2CNC(=O)c2ccc(NC(=N)N)cc2)cc1	1 µg/min/kg	<10	BT (Cavia porcellus [7]): 720
85 nM	N=C(N)Nc1ccc(C(=O)NC[C@H]2C(=O)N(CC(=O)O)CCN2C(=O)CNC(=O)c2ccc(C(=N)N)cc2)cc1	0.66 µg/min/kg	10	BT (Cavia porcellus [8]): 660
97 nM	N=C(N)Nc1ccc(C(=O)NCC[C@H]2C(=O)N(CC(=O)O)CCN2C(=O)CNC(=O)c2ccc(NC(=N)N)cc2)cc1	0.88 µg/min/kg	<10	BT (Cavia porcellus [9]): 800
210 nM	N=C(N)c1ccc(C(=O)NCC(=O)N2CCN(CC(=O)O)C(=O)[C@@H]2CCCNC(=O)CCCCN)cc1	0.94 µg/min/kg	>5	BT (Cavia porcellus [10]): 490
150 nM	N=C(N)c1ccc(C(=O)NCCCC[C@H]2C(=O)N(CC(=O)O)CCN2C(=O)CNC(=O)c2ccc(C(=N)N)cc2)cc1	0.79 µg/min/kg	6	BT (Cavia porcellus [11]): 620
37 nM	N=C(N)Nc1ccc(C(=O)NCC[C@H]2C(=O)N(CC(=O)O)CCN2C(=O)CNC(=O)c2ccc(C(=N)N)cc2)cc1	0.12 µg/min/kg	21	BT (Cavia porcellus [12]): 820; BT (Cavia porcellus [13]): 410
190 nM	N=C(N)c1ccc(C(=O)NCC[C@H]2C(=O)N(CC(=O)O)CCN2C(=O)CNC(=O)c2ccc(C(=N)N)cc2)cc1	0.91 µg/min/kg	<9	BT (Cavia porcellus [14]): 800
160 nM	N=C(N)c1ccc(C(=O)NCC(=O)N2CCN(CC(=O)O)C(=O)[C@@H]2CCCNC(=O)CCCCCN)cc1	0.86 µg/min/kg	<12	BT (Cavia porcellus [7]): 780
37 nM	N=C(N)c1ccc(C(=O)NCCC[C@H]2C(=O)N(CC(=O)O)CCN2C(=O)CNC(=O)c2ccc(C(=N)N)cc2)cc1	0.19 µg/min/kg	12	BT (Cavia porcellus [15]): 660
	COC(=O)C[C@H]1C(=O)N(CC(=O)O)CCN1C(=O)CNC(=O)c1ccc(C(=N)N)cc1			IC50 (Cavia porcellus [16]): 43 nM; IC50 (Homo sapiens [17]): 31 nM; IC50 (Homo sapiens [18]): 32 nM; IC50 (Homo sapiens [19]): 31 nM; IC50 [20]: 46 nM; IC50 (Homo sapiens [21]): 31 nM; IC50 (Homo sapiens [22]): 29 nM
19 nM	N=C(N)Nc1ccc(C(=O)NCCC[C@H]2C(=O)N(CC(=O)O)CCN2C(=O)CNC(=O)c2ccc(C(=N)N)cc2)cc1	0.087 µg/min/kg	16	BT (Cavia porcellus [23]): 490; BT (Cavia porcellus [24]): >900
23 nM	COc1ccc(C[C@H](NC(=O)c2ccc(C(=N)N)cc2)C(=O)N2CCN(CC(=O)O)C(=O)[C@@H]2CCCNC(=O)c2ccc(C(=N)N)cc2)cc1	0.021 µg/min/kg	10	
88 nM	N=C(N)NCCCC(=O)NCCC[C@H]1C(=O)N(CC(=O)O)CCN1C(=O)CNC(=O)c1ccc(C(=N)N)cc1	0.47 µg/min/kg	21	BT (Cavia porcellus [7]): 620
81 nM	N=C(N)c1ccc(C(=O)NCC(=O)N2CCN(CC(=O)O)C(=O)[C@@H]2CCCNC(=O)c2ccc(CCN)cc2)cc1	0.56 µg/min/kg	11	BT (Cavia porcellus [25]): 860; BT (Cavia porcellus [26]): 270
51 nM	N=C(N)Nc1ccc(C(=O)NCCC[C@H]2C(=O)N(CC(=O)O)CCN2C(=O)CNC(=O)c2ccc(NC(=N)N)cc2)cc1	0.18 µg/min/kg	>33	IC50 (Cavia porcellus [16]): 51 nM; BT (Cavia porcellus [25]): 510; IC50 (Homo sapiens [17]): 31 nM; IC50 (Homo sapiens [18]): 91 nM; IC50 (Homo sapiens [19]): 59 nM; IC50 [20]: 79 nM; IC50 (Homo sapiens [21]): 31 nM; IC50 (Homo sapiens [22]): 30 nM
120 nM	N=C(N)c1ccc(C(=O)NCC(=O)N2CCN(CC(=O)O)C(=O)[C@@H]2CNC(=O)c2ccc(C(=N)N)cc2)cc1	0.72 µg/min/kg	<6	BT (Cavia porcellus [5]): >900
